Peptide text beside a SMILES is read from it.
System: HsNAA10
Assay: Nt acetyltransferase inhibitor assay
Type: biochemical
Details: Ki panel of human NATs
In short: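 In vitro Nt-acetylation assay on purified human NAT enzymes. IC50 values were determined for NAA80. Ki values for the bisubstrate inhibitor were determined across a panel of human NATs. Each reaction was run at least three times, in triplicate. Errors are given as SD.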

- Fold reduced potency for NAA10 compared with NAA80: 88 fold
SMILES: CC[C@H](C)[C@H](NC(=O)[C@H](CC(=O)O)NC(=O)[C@H](CC(=O)O)NC(=O)[C@H](CC(=O)O)NC(=O)CSCCNC(=O)CCNC(=O)[C@H](O)C(C)(C)COP(=O)(O)OP(=O)(O)OC[C@H]1O[C@@H](n2cnc3c(N)ncnc32)[C@H](O)[C@@H]1OP(=O)(O)O)C(N)=O [CoA-Ac-DDDI-NH2] (HELM PEPTIDE1{[CC(C)(COP(=O)(O)OP(=O)(O)OC[C@H]1O[C@@H](n2cnc3c(N)ncnc32)[C@H](O)[C@@H]1OP(=O)(O)O)[C@@H](O)C(=O)[*:2]].[bAla].[O=C(CSCCN[*:1])[*:2]].D.D.D.I.[am]}$$$$V2.0)
